This assay deals with T1, Thymidylate synthase (Lactobacillus casei) (UniProt P00469).
T1 sequence (whole entry): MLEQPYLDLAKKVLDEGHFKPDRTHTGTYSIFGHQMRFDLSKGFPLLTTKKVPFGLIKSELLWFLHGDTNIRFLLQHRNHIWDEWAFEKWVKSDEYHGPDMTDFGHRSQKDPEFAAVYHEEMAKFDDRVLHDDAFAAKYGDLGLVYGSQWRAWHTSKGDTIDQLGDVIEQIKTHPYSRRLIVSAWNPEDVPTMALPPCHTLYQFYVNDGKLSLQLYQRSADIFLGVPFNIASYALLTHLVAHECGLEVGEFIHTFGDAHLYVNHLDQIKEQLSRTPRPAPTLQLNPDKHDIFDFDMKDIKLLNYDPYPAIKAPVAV
Put plainly: Kinetic constant for the inactivation of Lactobacillus casei thymidylate synthase was determined at the concentration of 60 uM in the absence of substrate. The conditions noted are these: Lacticaseibacillus casei. Summed up: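 Enzyme (sp act. 3.2 μM mg⁻¹ min⁻¹) incubated with inhibitor in 0.1 M phosphate buffer, pH 6.8, 30 °C, with no substrate or with substrate at the stated concentration. Aliquots were withdrawn at intervals and residual activity was measured with 50 μM substrate in a 60-s assay. k_obsd was taken from activity loss; k2 and Ka came from the double-reciprocal plot of 1/k_obsd vs 1/[inhibitor].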

The compound `CC1=CC(=O)c2ccccc2C1=O` displayed a k of 5 se-1.

These data come from ChEMBL document CHEMBL1123598, “Inactivation of thymidylate synthase at an alternate high-affinity binding site” (J Med Chem, 1987).
